# Measurements taken from ChEMBL document CHEMBL4813962, “Design, synthesis and biological evaluation of sulfamoylphenyl-quinazoline derivatives as potential EGFR/CAIX dual inhibitors” (Eur J Med Chem, 2021).
# Calls of active or inactive are those of the source. The rule behind the calls is not given here.
# Assays:
# NCI-H1975 [1] = experiment: Antiproliferative activity against human NCI-H1975 cells assessed as reduction in cell viability incubated for 72 hrs by MTT assay; type: functional, cell-based; details: NCI-H1975, 72 h
# L02 = experiment: cells; type: functional, cell-based; details: Homo sapiens, L02, 72 h
# NCI-H1975 [2] = experiment: Cytotoxicity against human NCI-H1975 cells assessed as reduction in cell viability incubated for 72 hrs under hypoxic condition by MTT assay; type: functional, cell-based; details: NCI-H1975, 72 h
# In short: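 H1975 cells grown in medium with 10% FBS and penicillin/streptomycin under hypoxia (1% O2, 94% N2, 5% CO2) at 37 °C. Compounds dissolved in DMSO and diluted in medium, final DMSO below 0.4%. Incubated 72 h at 37 °C, then MTT (5 mg/mL) for 4 h. Formazan dissolved in DMSO and OD read at 570/630 nm. IC50 from three parallel experiments.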
# A-431 = experiment: cells; type: functional, cell-based; details: Homo sapiens, A-431, 72 h
# NCI-H1975 [3] = experiment: Downregulation of carbonic anhydrase in human NCI-H1975 cells at 2 uM incubated for 24 hrs in hypoxic condition by Western blot analysis; type: functional, cell-based
# In short: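 H1975 cells treated 24 h under hypoxia (1% O2, 94% N2, 5% CO2, 37 °C), with untreated cells as negative control. Lysed on ice for 30 min, spun at 20 000 g (4 °C, 10 min), protein measured by BCA. Equal protein run on 12% SDS-PAGE and moved to PVDF. Blocked in 5% milk/TBST, anti-CAIX overnight at 4 °C, peroxidase secondary 2 h, chemiluminescent detection.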
# [4] = molecular target: T1, Epidermal growth factor receptor (Homo sapiens, UniProt P00533); experiment: Inhibition of EGFR in human NCI-H1975 cells assessed as reduction in ERK phosphorylation incubated for 24 hrs by Western blot analysis; type: cell-based; details: dose 2-5 µM
# T1 sequence (P00533 whole entry): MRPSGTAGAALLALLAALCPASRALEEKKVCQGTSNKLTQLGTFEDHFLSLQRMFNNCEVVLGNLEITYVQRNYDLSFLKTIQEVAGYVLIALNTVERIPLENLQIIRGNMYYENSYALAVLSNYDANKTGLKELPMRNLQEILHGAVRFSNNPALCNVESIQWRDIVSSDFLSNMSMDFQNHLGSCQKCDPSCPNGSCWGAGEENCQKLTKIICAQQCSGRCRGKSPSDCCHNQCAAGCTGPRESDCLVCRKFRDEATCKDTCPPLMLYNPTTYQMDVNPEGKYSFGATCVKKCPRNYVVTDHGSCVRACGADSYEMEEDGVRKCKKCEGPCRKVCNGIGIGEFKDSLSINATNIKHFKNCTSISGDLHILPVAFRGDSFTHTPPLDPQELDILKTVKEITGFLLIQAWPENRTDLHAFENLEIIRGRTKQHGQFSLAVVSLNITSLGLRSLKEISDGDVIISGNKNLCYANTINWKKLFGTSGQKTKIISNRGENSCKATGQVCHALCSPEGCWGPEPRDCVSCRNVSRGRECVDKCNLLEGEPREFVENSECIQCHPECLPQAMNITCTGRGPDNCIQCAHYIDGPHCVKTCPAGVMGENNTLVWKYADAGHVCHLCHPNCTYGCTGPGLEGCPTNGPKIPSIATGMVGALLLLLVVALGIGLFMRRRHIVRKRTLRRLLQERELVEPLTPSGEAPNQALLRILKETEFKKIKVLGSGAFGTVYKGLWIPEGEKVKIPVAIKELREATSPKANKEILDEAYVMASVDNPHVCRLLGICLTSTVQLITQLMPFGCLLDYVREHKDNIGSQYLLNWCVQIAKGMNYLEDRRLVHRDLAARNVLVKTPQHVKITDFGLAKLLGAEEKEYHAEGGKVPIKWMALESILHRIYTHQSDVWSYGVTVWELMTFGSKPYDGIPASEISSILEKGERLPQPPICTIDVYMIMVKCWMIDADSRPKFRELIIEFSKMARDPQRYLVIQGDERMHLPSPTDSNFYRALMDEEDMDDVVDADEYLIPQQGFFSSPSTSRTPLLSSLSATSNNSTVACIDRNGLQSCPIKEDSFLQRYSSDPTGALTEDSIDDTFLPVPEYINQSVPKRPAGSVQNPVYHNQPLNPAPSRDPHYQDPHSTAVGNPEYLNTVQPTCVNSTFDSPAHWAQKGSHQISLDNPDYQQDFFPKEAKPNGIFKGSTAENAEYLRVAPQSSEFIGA
# In short: (§1)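 H1975 cells exposed to 2 or 5 µM compound for 24 h under normoxia. Lysates made on ice, protein measured by BCA, equal amounts separated on 12% SDS-PAGE and moved to PVDF. Blots blocked in 5% milk/TBST, incubated overnight at 4 °C with antibodies to EGFR/p-EGFR, AKT/p-AKT and ERK/p-ERK, and developed by chemiluminescence.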
# A549 [5] = experiment: Cytotoxicity against human A549 cells assessed as reduction in cell viability incubated for 72 hrs under hypoxic condition by MTT assay; type: functional, cell-based; details: A549, 72 h
# In short: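 A549 cells given compound for 72 h at 37 °C in hypoxia (1% O2, 94% N2, 5% CO2). Compounds taken up in DMSO and diluted in medium, final DMSO below 0.4%. MTT then added for 4 h, formazan dissolved in DMSO, absorbance read at 570/630 nm. IC50 from three parallel experiments.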
# Carbonic anhydrase 9 [6] = molecular target: T2, Carbonic anhydrase 9 (Homo sapiens, UniProt Q16790); experiment: Downregulation of carbonic anhydrase 9 in human NCI-H1975 cells assessed as reduction in HIF-1alpha incubated for 24 hrs in hypoxic condition by Western blot analysis; type: cell-based
# In short: (§2)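 Lysates cleared at 20 000 g, protein quantified by BCA, equal amounts run on 12% SDS-PAGE and blotted to PVDF. Probed overnight at 4 °C for CAIX and HIF-1α, chemiluminescent detection.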
# Carbonic anhydrase 2 = Carbonic anhydrase 2 (Homo sapiens, UniProt P00918); experiment: Inhibition of human carbonic anhydrase 2 using p-nitrophenyl acetate as substrate by UV-VIS spectrophotometric analysis
# NCI-H1975 [7] = experiment: Induction of apoptosis in human NCI-H1975 cells assessed as late apoptotic cells at 5 uM incubated for 24 hrs by annexin V-FITC and propidium iodide based flow cytometry analysis (reference value: 4.98 %); type: functional
# Carbonic anhydrase 9 [8] = molecular target: T2, Carbonic anhydrase 9
# NCI-H1975 [9] = experiment: Induction of cell cycle arrest in human NCI-H1975 cells incubated for 24 hrs by propidium iodide based flow cytometry analysis; type: functional; details: dose 2-5 µM
# A549 [10] = experiment: cells; type: functional, cell-based; details: Homo sapiens, A549, 72 h
# [11] = molecular target: Epidermal growth factor receptor (Homo sapiens, UniProt P00533, T790M)
# Sequence of Epidermal growth factor receptor (Homo sapiens, UniProt P00533, T790M) (P00533 25-1210 T790M limits assumed): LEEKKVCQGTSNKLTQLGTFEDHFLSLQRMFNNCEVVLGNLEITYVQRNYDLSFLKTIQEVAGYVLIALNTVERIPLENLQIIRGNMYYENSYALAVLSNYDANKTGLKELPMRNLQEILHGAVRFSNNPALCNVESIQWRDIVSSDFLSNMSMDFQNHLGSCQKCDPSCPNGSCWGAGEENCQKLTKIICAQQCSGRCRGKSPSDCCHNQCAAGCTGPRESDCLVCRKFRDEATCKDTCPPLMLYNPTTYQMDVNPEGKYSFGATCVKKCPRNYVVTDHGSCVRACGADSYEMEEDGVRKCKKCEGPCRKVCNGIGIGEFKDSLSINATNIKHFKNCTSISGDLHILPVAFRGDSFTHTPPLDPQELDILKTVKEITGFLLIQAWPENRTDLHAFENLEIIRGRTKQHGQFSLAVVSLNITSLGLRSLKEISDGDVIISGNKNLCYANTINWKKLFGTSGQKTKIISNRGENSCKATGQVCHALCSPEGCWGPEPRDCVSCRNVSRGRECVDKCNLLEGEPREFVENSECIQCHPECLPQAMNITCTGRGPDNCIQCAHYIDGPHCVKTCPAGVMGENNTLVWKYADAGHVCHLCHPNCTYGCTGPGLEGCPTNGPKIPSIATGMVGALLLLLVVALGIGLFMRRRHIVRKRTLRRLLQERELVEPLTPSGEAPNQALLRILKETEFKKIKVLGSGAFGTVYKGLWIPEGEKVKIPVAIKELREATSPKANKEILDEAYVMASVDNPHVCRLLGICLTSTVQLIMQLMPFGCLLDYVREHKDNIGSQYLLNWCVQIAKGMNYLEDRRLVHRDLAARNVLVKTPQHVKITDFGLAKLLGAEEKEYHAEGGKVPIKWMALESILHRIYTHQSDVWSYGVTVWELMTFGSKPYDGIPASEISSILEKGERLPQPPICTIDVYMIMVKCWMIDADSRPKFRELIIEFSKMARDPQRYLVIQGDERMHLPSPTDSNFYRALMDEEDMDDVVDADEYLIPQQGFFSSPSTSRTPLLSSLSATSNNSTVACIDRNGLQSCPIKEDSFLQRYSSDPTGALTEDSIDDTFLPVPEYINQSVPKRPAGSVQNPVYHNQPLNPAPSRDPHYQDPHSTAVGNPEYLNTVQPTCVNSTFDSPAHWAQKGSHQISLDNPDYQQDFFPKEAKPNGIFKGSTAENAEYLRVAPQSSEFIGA
# [12] = molecular target: T1, Epidermal growth factor receptor; experiment: Inhibition of EGFR in human NCI-H1975 cells assessed as reduction in AKT phosphorylation incubated for 24 hrs by Western blot analysis; type: cell-based; details: dose 2-5 µM; in short: as §1
# NCI-H1975 [13] = experiment: Induction of apoptosis in human NCI-H1975 cells assessed as viable cells at 2 uM incubated for 24 hrs by annexin V-FITC and propidium iodide based flow cytometry analysis (reference value: 93.2 %); type: functional; details: read-out: Activity
# NCI-H1975 [14] = experiment: Induction of cell cycle arrest in human NCI-H1975 cells assessed as G2/M phase at 5 uM incubated for 24 hrs by propidium iodide based flow cytometry analysis (reference value: 14.74 %); type: functional
# NCI-H1975 [15] = experiment: Induction of cell cycle arrest in human NCI-H1975 cells assessed as G1 phase at 2 uM incubated for 24 hrs by propidium iodide based flow cytometry analysis (reference value: 60.76 %); type: functional
# [16] = molecular target: T1, Epidermal growth factor receptor; experiment: Inhibition of EGFR in human NCI-H1975 cells assessed as reduction in EGFR phosphorylation incubated for 24 hrs by Western blot analysis; type: cell-based; details: dose 2-5 µM; in short: as §1
# NCI-H1975 [17] = experiment: Induction of apoptosis in human NCI-H1975 cells assessed as necrotic cells at 5 uM incubated for 24 hrs by annexin V-FITC and propidium iodide based flow cytometry analysis (reference value: 0.455 %); type: functional
# NCI-H1975 [18] = experiment: Induction of apoptosis in human NCI-H1975 cells assessed as early apoptotic cells at 5 uM incubated for 24 hrs by annexin V-FITC and propidium iodide based flow cytometry analysis (reference value: 1.34 %); type: functional
# NCI-H1975 [19] = experiment: Antimigratory activity in human NCI-H1975 cells assessed as reduction in cell migration incubated for 24 hrs by wound healing assay; type: functional, cell-based; details: dose 0.5-1 µM
# In short: (§3)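 H1975 monolayer scratched with pipette tip, washed twice with PBS, then kept in serum-free medium with test compound at 0.5 or 1.0 µM; untreated control got medium only. Wound photographed by inverted microscope after 24 h and wound area traced. Migration rate = (0 h wound area − […] wound area)/0 h wound area.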
# NCI-H1975 [20] = experiment: Induction of cell cycle arrest in human NCI-H1975 cells assessed as G2/M phase at 2 uM incubated for 24 hrs by propidium iodide based flow cytometry analysis (reference value: 14.74 %); type: functional
# NCI-H1975 [21] = experiment: Antimigratory activity in human NCI-H1975 cells assessed as cell migration at 1 uM incubated for 24 hrs by wound healing assay (reference value: 51.2 %); type: functional; in short: as §3
# NCI-H1975 [22] = experiment: Induction of apoptosis in human NCI-H1975 cells assessed as viable cells at 5 uM incubated for 24 hrs by annexin V-FITC and propidium iodide based flow cytometry analysis (reference value: 93.2 %); type: functional; details: read-out: Activity
# [23] = molecular target: T1, Epidermal growth factor receptor
# NCI-H1975 [24] = experiment: Induction of apoptosis in human NCI-H1975 cells incubated for 24 hrs by annexin V-FITC and propidium iodide based flow cytometry analysis; type: functional, cell-based; details: dose 2-5 µM
# NCI-H1975 [25] = experiment: Downregulation of carbonic anhydrase 9 in human NCI-H1975 cells incubated for 24 hrs in hypoxic condition by Western blot analysis; type: functional, cell-based; in short: as §2
# NCI-H1975 [26] = experiment: Induction of cell cycle arrest in human NCI-H1975 cells assessed as S phase at 5 uM incubated for 24 hrs by propidium iodide based flow cytometry analysis (reference value: 24.50 %); type: functional
# NCI-H1975 [27] = experiment: Induction of cell cycle arrest in human NCI-H1975 cells assessed as G1 phase at 5 uM incubated for 24 hrs by propidium iodide based flow cytometry analysis (reference value: 60.76 %); type: functional
# NCI-H1975 [28] = experiment: Induction of apoptosis in human NCI-H1975 cells assessed as late apoptotic cells at 2 uM incubated for 24 hrs by annexin V-FITC and propidium iodide based flow cytometry analysis (reference value: 4.98 %); type: functional
# NCI-H1975 [29] = experiment: Induction of apoptosis in human NCI-H1975 cells assessed as necrotic cells at 2 uM incubated for 24 hrs by annexin V-FITC and propidium iodide based flow cytometry analysis (reference value: 0.455 %); type: functional
# NCI-H1975 [30] = experiment: Induction of cell cycle arrest in human NCI-H1975 cells assessed as S phase at 2 uM incubated for 24 hrs by propidium iodide based flow cytometry analysis (reference value: 24.50 %); type: functional
# NCI-H1975 [31] = experiment: Induction of apoptosis in human NCI-H1975 cells assessed as early apoptotic cells at 2 uM incubated for 24 hrs by annexin V-FITC and propidium iodide based flow cytometry analysis (reference value: 1.34 %); type: functional
structure (smiles),measurement,setting,value
C=CC(=O)Nc1cc(Nc2nccc(-c3cn(C)c4ccccc34)n2)c(OC)cc1N(C)CCN(C)C [OSIMERTINIB],IC50,NCI-H1975 [1],[…]
same,IC50,L02,> 40000 nM
CC(=O)Nc1nnc(S(N)(=O)=O)s1,Activity,NCI-H1975 [3],Active
COc1cc2ncnc(Nc3cccc(C(F)(F)F)c3)c2cc1OCCCCC(=O)Nc1ccc(S(N)(=O)=O)cc1,inhibition,[4],Dose-Dependent Effect
same,IC50,A549 [5],2210 nM
same,Activity,Carbonic anhydrase 9 [6],Dose-Dependent Effect
same,IC50,Carbonic anhydrase 2,278 nM
same,Activity,NCI-H1975 [7],14.1%
same,IC50,Carbonic anhydrase 9 [8],115 nM
same,IC50,NCI-H1975 [1],1940 nM
same,Activity,NCI-H1975 [9],Dose-Dependent Effect
same,IC50,A549 [10],6540 nM
same,IC50,L02,> 40000 nM
same,IC50,[11],9.2 nM
same,inhibition,[12],Dose-Dependent Effect
same,viability at 2 µM,NCI-H1975 [13],68.4%
same,Activity,NCI-H1975 [14],54.85%
same,IC50,NCI-H1975 [2],1050 nM
same,Activity,NCI-H1975 [15],36.98%
same,inhibition,[16],Dose-Dependent Effect
same,Activity,NCI-H1975 [17],3.4%
same,Activity,NCI-H1975 [18],26.6%
same,Activity,NCI-H1975 [19],Dose-Dependent Effect
same,Activity,NCI-H1975 [20],47.44%
same,IC50,A-431,4040 nM
same,Activity,NCI-H1975 [21],17.9%
same,viability at 5 µM,NCI-H1975 [22],56%
same,IC50,[23],27 nM
same,Activity,NCI-H1975 [24],Dose-Dependent Effect
same,Activity,NCI-H1975 [25],Dose-Dependent Effect
same,Activity,NCI-H1975 [26],17.21%
same,Activity,NCI-H1975 [27],27.94%
same,Activity,NCI-H1975 [28],7.8%
same,Activity,NCI-H1975 [29],2.19%
same,Activity,NCI-H1975 [30],15.58%
same,Activity,NCI-H1975 [31],21.6%
COc1cc2ncnc(Nc3ccc(F)c(Cl)c3)c2cc1OCCCN1CCOCC1 [GEFITINIB],viability at 2 µM,NCI-H1975 [13],86.2%
same,Activity,NCI-H1975 [15],47.52%
same,Activity,NCI-H1975 [20],33.72%
same,Activity,NCI-H1975 [28],5.44%
same,Activity,NCI-H1975 [29],0.61%
same,Activity,NCI-H1975 [30],18.76%
same,Activity,NCI-H1975 [31],7.78%
